Results as given in ChEMBL document CHEMBL1145542, “Discovery of a new class of potent, selective, and orally bioavailable CRTH2 (DP2) receptor antagonists for the treatment of allergic inflammatory diseases” (J Med Chem, 2008).

Key:
[1] = target: T1, Prostaglandin D2 receptor 2 (Homo sapiens, UniProt Q9Y5Y4); experiment: Displacement of [3H]PGD2 from human CRTH2 receptor expressed in CHO cells; assay type: cell-based
T1 sequence (Q9Y5Y4 whole entry): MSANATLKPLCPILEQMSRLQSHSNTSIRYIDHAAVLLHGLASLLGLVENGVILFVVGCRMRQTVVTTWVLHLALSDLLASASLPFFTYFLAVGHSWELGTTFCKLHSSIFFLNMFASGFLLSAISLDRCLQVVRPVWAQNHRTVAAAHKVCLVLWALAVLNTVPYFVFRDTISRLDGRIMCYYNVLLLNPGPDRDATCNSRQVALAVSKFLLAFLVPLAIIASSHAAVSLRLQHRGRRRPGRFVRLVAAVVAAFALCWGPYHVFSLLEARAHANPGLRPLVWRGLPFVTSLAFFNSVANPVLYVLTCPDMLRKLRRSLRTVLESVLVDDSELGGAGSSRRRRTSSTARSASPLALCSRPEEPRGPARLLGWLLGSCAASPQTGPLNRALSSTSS
Outline: (§1)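 Scintillation proximity competition assay: 2–5 µg human or mouse CRTH2 membranes (nitrogen-cavitation, differential centrifugation) with WGA-SPA beads and 1.5 nM [3H]PGD2 in 10 mM HEPES/KOH pH 7.4, 10 mM MnCl2, protease inhibitors, 1% Me2SO, 90 min shaking at room temperature. Nonspecific binding with 1 µM PGD2. Ki by Cheng–Prusoff, mean of ≥3 independent experiments.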

[2] = Apparent permeability across human Caco-2 cell membrane at 10 uM; assay type: ADME, cell-based
Outline: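 Caco-2 monolayers grown 21 days on Transwell filters; TEER above 800 ohm·cm² required. 10 µM test compound in HBSS added apically (A to B) or basolaterally (B to A), 2 h at 37 °C. Both compartments sampled, analysed by LC/MS-MS.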

[3] = Cmax in rat at 1 mg/kg, iv; assay type: ADME, organism-based; design: dose 1 mg/kg, route intravenous; settings: in vivo
Outline: (§2)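 Male Sprague–Dawley or Janvier rats, three per route, dosed by oral gavage or iv bolus. Serial blood drawn through an indwelling carotid catheter up to 24 h post dose. Plasma pooled by time point, analysed by LC-MS/MS; non-compartmental analysis.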

[4] = Lipophilicity, log D of the compound; assay type: physicochemical; settings: octanol/water
[5] = AUC (0 to last t) in rat at 1 mg/kg, iv; assay type: ADME, organism-based; design: time 0 - last, dose 1 mg/kg, route intravenous; settings: plasma; outline: as §2
[6] = Half life in rat at 1 mg/kg, iv; assay type: ADME, organism-based; design: dose 1 mg/kg, route intravenous; settings: in vivo; outline: as §2
[7] = Tmax in rat at 5 mg/kg, po; assay type: ADME, organism-based; design: dose 5 mg/kg, route oral; settings: in vivo; outline: as §2
[8] = Cmax in rat at 5 mg/kg, po; assay type: ADME, organism-based; design: dose 5 mg/kg, route oral; settings: in vivo; outline: as §2
[9] = Volume of distribution at steady state in rat at 1 mg/kg, iv; assay type: ADME, organism-based; design: dose 1 mg/kg, route intravenous; settings: in vivo, read-out: Vdss; outline: as §2
[10] = Clearance in rat at 1 mg/kg, iv; assay type: ADME, organism-based; design: dose 1 mg/kg, route intravenous; settings: in vivo; outline: as §2
[11] = target: T1, Prostaglandin D2 receptor 2; experiment: Antagonist activity at human CRTH2 receptor expressed in CHO cell membrane by [35S]GTP-gamma-S binding assay; assay type: functional, cell membranes
Outline: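 [35S]GTPγS binding at 30 °C on 10 µg human CRTH2 membranes in 20 mM HEPES/KOH pH 7.4, 10 mM MgCl2, 10 µg/mL saponin, 3 µM GDP, 150 mM NaCl, 2% Me2SO. PGD2 preincubation 10 min (antagonist mode: 80 nM PGD2), then 0.15 nM [35S]GTPγS for 30 min. Nonspecific binding with 10 µM GTPγS; stopped by centrifugation, scintillation counting.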

[12] = AUC (0 to last t) in rat at 5 mg/kg, po; assay type: ADME, organism-based; design: time 0 - last, dose 5 mg/kg, route oral; settings: plasma; outline: as §2
[13] = Tmax in rat at 1 mg/kg, iv; assay type: ADME, organism-based; design: dose 1 mg/kg, route intravenous; settings: in vivo; outline: as §2
[14] = Oral bioavailability in rat at 5 mg/kg; assay type: ADME, organism-based; settings: in vivo; outline: as §2
[15] = Intrinsic clearance per mg of protein in human liver microsomes at 3 uM; assay type: ADME, Microsome
Outline: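 Rat or human liver microsomes (0.5 mg/mL final) in 0.1 M phosphate pH 7.4 with 3 µM compound (1% DMSO), preincubated at 37 °C, started with 1 mM NADPH. Quenched with cold acetonitrile at 0, 15, 30, 45 min; LC/MS-MS of compound disappearance gives intrinsic clearance.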

[16] = Half life in rat at 5 mg/kg, po; assay type: ADME, organism-based; design: dose 5 mg/kg, route oral; settings: in vivo; outline: as §2
[17] = target: T2, Prostaglandin D2 receptor 2 (Mus musculus, UniProt Q9Z2J6); experiment: Displacement of [3H]PGD2 from mouse CRTH2 receptor expressed in HEK293 cells; assay type: cell-based; outline: as §1
T2 sequence (Q9Z2J6 whole entry): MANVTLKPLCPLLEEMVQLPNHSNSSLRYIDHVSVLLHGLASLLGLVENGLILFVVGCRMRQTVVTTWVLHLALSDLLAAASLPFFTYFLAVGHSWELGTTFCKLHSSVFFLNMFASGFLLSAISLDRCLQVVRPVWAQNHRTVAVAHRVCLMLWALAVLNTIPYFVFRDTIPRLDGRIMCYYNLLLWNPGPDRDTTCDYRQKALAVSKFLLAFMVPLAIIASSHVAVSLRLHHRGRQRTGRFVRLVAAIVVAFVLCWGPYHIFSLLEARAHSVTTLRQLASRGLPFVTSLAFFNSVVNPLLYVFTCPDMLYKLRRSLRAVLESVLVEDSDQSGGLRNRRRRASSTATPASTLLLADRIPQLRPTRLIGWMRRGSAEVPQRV

Cc1noc(-c2ccccc2)c1CN1CC2(CC1=O)C(=O)N(CC(=O)O)c1ccc(Cl)cc12 (stereo not given) gave a Ki [1] of 3.8 nM, a Papp at 10 µM [2] of 2.1 ×10⁻⁶ cm/s and a Cmax [3] of 1970 ng/mL. For the same compound, the logD [4] was -0.3, the AUC(0-t) [5] was 247 ng·h/mL and the half-life [6] was 6 min. The Tmax [7] was 15 min, the Cmax [8] was 6 ng/mL and the Vd [9] was 0.4 L/kg. For the same compound, the clearance [10] was 66.7 mL/min/kg, the IC50 [11] was 19 nM and the AUC(0-t) [12] was 2.01 ng·h/mL. The Tmax [13] was 0 h and the bioavailability [14] was 0.2%.
Work on O=C(O)CN1C(=O)C2(CC(=O)N(Cc3cc(Cl)ccc3F)C2)c2cc(Cl)ccc21 (single isomer, unassigned; form 1) yielded a microsomal CLint at 3 µM [15] of 3 µL/min/mg, a Ki [1] of 13 nM and a Papp at 10 µM [2] of 1.8 ×10⁻⁶ cm/s. The Cmax [3] was 5060 ng/mL, the logD [4] was -0.4 and the AUC(0-t) [5] was 1390 ng·h/mL. It also gave a half-life [6] of 54 min, a Tmax [7] of 90 min and a Cmax [8] of 55 ng/mL. For the same compound, the half-life [16] was 480 min, the Vd [9] was 0.3 L/kg and the Ki [17] was 88 nM. The clearance [10] was 11.7 mL/min/kg, the AUC(0-t) [12] was 319 ng·h/mL and the Tmax [13] was 0 h. It also gave a bioavailability [14] of 5%.
